The M2OR odorant receptor database

Key:
Details in all cases: stereoisomer not certain
OR2M5 G255A = tested on: OR2M5 G255A
Procedure, shortened: (§1)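 Each entry records the cell line, G-protein, co-transfected protein and tags used. Methods varied with the source, often transient luciferase assays in mammalian cell lines. A receptor–molecule pair is called responsive (active) if the original authors judged its signal statistically different from baseline and non-responsive (inactive) otherwise.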

OR2M5 L273M = tested on: OR2M5 L273M
OR2M5 L273M, sequence (as listed by the source, stated change not applied): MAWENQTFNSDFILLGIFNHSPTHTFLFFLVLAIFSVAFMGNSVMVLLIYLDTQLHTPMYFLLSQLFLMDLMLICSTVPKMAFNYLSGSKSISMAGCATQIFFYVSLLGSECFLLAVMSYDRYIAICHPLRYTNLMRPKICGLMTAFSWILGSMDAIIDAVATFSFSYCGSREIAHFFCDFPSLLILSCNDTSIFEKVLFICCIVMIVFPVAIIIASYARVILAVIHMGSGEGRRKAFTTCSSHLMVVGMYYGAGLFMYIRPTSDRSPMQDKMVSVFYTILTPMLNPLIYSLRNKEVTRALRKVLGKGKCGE
Procedure, shortened: as §1

OR2M5 M154T = tested on: OR2M5 M154T
OR2M5 M154T, sequence (as listed by the source, stated change not applied): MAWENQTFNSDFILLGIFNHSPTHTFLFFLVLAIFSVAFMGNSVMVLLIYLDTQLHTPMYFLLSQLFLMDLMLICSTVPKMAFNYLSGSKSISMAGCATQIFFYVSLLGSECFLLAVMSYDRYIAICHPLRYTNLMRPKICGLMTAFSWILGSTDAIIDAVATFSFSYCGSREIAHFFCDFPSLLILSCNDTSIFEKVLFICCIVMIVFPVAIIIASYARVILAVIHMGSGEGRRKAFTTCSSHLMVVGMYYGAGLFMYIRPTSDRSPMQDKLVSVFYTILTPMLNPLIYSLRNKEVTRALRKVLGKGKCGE
Procedure, shortened: as §1

OR2M5 S119A = tested on: OR2M5 S119A
OR2M5 S119A, sequence (as listed by the source, stated change not applied): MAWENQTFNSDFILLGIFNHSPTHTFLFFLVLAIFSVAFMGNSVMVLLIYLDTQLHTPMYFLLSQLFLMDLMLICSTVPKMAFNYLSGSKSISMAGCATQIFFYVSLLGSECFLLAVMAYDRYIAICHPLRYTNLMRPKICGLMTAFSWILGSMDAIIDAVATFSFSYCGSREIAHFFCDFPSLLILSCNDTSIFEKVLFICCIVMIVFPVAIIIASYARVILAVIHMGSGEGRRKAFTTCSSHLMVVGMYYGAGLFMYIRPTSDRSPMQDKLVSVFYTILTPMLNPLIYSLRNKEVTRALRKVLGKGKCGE
Procedure, shortened: as §1

[1] = tested on: OR2M5 V105T A156G A160V G255A
Procedure, shortened: as §1

[2] = tested on: OR2M5 V105T A156G G255A L273M
Procedure, shortened: as §1

OR2M5 V105T A156G G255A = tested on: OR2M5 V105T A156G G255A
Procedure, shortened: as §1

[3] = tested on: OR2M5 V105T A156G V198I G255A
Procedure, shortened: as §1

OR2M5 V105T A156G = tested on: OR2M5 V105T A156G
Procedure, shortened: as §1

OR2M5 V105T G255H = tested on: OR2M5 V105T G255H
Procedure, shortened: as §1

Measured: odorant receptor agonist call

OR2M5 G255A, sequence (as listed by the source, stated change not applied): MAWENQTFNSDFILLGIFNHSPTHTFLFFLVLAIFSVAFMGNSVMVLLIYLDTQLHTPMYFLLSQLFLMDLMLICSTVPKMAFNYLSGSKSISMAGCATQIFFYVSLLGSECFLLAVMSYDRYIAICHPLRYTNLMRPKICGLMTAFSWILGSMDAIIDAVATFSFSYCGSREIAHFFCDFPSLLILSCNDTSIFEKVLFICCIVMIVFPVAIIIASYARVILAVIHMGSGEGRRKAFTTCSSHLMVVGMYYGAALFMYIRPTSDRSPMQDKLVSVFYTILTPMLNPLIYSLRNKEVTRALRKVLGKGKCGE

CCC(S)C(C)CO (stereo not given)
inactive: all assays above
